Reference: ChEMBL document CHEMBL4513216, “Probing the Open Global Health Chemical Diversity Library for Multistage-Active Starting Points for Next-Generation Antimalarials” (ACS Infect Dis, 2020)

Test: Toxicity liver stage against HepG2, at 10uM
Type: cell-based
Design: test concentration 10 uM, cell line HepG2-A16-CD81EGFP
Settings: human, HepG2-A16-CD81EGFP cells; read-out: INHIBITION
Procedure, shortened: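 Uninfected HepG2-A16-CD81EGFP cells, 3 × 10^3 per well, 1536-well, plated on prespotted compound at 10 μM final, parasite-free screening media added to match infected plates; puromycin 10 μM positive, DMSO 0.5% negative; run in parallel with 48 h PbLuc assay at 37 °C, 5% CO2; viability by CellTiter-Glo luminescence, normalized to controls.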

SMILES	cytotoxicity at 10 µM [%]
COc1ccc(CN2C[C@@H]3OCC(=O)N(CC(N)=O)[C@@H]3C2)cc1	-4.54
Cc1cc(C(=O)N2CCN(c3nc4c(F)cccc4s3)CC2)no1	-3.64
CCc1ccc(S(=O)(=O)Nc2cnc(N3CCOCC3)nc2)cc1	-7.72
O=S(=O)(Nc1cnc(N2CCOCC2)nc1)c1ccc(C(F)(F)F)cc1	-2.73
O=C(CN1CCC(c2nnc(C(F)(F)F)o2)CC1)Nc1cccnc1	-2.46
Cn1cc(S(=O)(=O)NCc2ccsc2)cn1	0.978
O=C(CC1CC1)N1C[C@H]2CN(CC3CC3)C(=O)[C@H]2C1	3.91
Cc1nc(NC(C)C)nc2c1CN(Cc1cccs1)CC2	0.718
O=C(NC1CCC1)C1CCC2(CN(C(=O)c3ccno3)C2)O1 (stereo unspecified)	-134
CC(=O)N1CCCC2(CCN(Cc3ccc(Cl)c(C(F)(F)F)c3)C2)C1 (stereo unspecified)	11.9
CC(C)N(C)Cc1noc2c1CN(C(=O)c1ccsc1)CC2	4.89
Cc1cnc(C(=O)N2C[C@@H]3[C@@H](C2)OCC(=O)N3CC2CCCC2)cn1	-3.78
Cc1ccsc1CN1CC[C@H]2O[C@H](C(=O)N3CCCO3)CC[C@H]21	4.52
Cn1cc(-c2cnc(N3CCCC3)nc2)cc1C(=O)N1CCOCC1	-3.87
CC(C)NC(=O)N1CCC2(COCc3cnc(N4CCOCC4)nc32)C1 (stereo unspecified)	-8.75
CSc1ccc(C2CC(=O)Nc3c2c(=O)[nH]c2ncnn32)cc1 (stereo unspecified)	-8.22
CCOc1cccc(CNc2cccc(C(=O)OC)c2)c1O	7.36
O=C([C@H]1COC[C@H]2CN(Cc3ccco3)C[C@H]21)N1CCCO1	-8.79
Cc1cc(N2CCC(O)(CN(C)C(=O)CCN)C2)c2cnccc2n1 (stereo unspecified)	-2.06
Cc1nc(NCCN2CCCC2=O)cc(C2CN(C)CCO2)n1 (stereo unspecified)	-10.5
CS(=O)(=O)c1cncnc1C1CCCN(C(=O)Nc2ccc(F)cc2)C1 (stereo unspecified)	-1.86
Cc1noc(C2(C)CCN(C(=O)C(C)C)CC2)n1	-5.14
COCCN1CC(c2cc(O)nc(NC(C)C)n2)CC1=O (stereo unspecified)	-39.7

SMILES	cytotoxicity at 10 µM [%]
Cc1ccc(Br)cc1NC(=O)NCC(O)CO (stereo unspecified)	12.9
CC(=O)c1ccc(N2CCN(C(=O)NC(C)c3ccc(C)o3)CC2)cc1 (stereo unspecified)	10.1
CCCC(=O)NCC(=O)Nc1cc(F)ccc1SCC(F)F	10.8
Cc1cccc(C(=O)N2CCCC2)c1NCC(=O)NC(C)(C#N)C1CC1 (stereo unspecified)	-6.8
CCS(=O)(=O)NCC(=O)N1CCC(c2cc3ccccc3[nH]2)CC1	-7.79
O=C(CCC1CCCCC1)NCc1nnc2ccccn12	3.47
Cc1nc(C(C)(C)NCc2ncc(C3CC3)o2)sc1C	3.57
NC(=O)C1CCN(S(=O)(=O)c2cnn(-c3ccccc3)c2)C1 (stereo unspecified)	7.68
CCNC(=O)CN1CCc2c(Br)ccc(F)c2C1	4.34
O=C(NCCNc1ncccn1)c1ccc(Cl)s1	4.6
O=C(CC1CCN(c2ncnc3cccc(F)c23)CC1)N1CCCC1	7.28
Cc1noc(C)c1NC(=O)NC1CCN(C(=O)OC(C)(C)C)CC1	4.77
Cc1ccc(N2CCCC(Nc3nn4cc(C)nc4s3)C2)nn1 (stereo unspecified)	-5.78
COc1ccc(CN2CCCN(c3cc(C(N)=O)ccn3)CC2)cc1	11
COc1ccc2cc(C(=O)NCCNc3ccc(C)nn3)[nH]c2c1	-3.09
COCCCNC(=O)NCc1nc(C)c(C)o1	10.1
CC1=NN(c2ccc(C(=O)OCCNC(=O)c3ccncc3)cc2)CC1	-3.62
c1cncc(CN2CCC(c3n[nH]c(C4CC4)n3)CC2)c1	4.99
Cc1ccc(CC(=O)N2CCC(c3nnc4n3CCC4)CC2)cc1	4.78
O=C(NCCc1noc(-c2ccccn2)n1)NCC1CCCC1	0.321
CC(NC(=O)Nc1ccc(F)c(F)c1)c1nc[nH]n1 (stereo unspecified)	0.185
COCc1nc2cc(NCc3nc(C)cs3)ccc2o1	-2.57
CN(Cc1ccccc1)C(=O)CCNS(=O)(=O)c1cccnc1	-1.24

SMILES	cytotoxicity at 10 µM [%]
Cc1cc(C)n(-c2ccc(N3CCC4(CC3)OCC(C)O4)nc2)n1 (stereo unspecified)	-1.39
Cc1noc(CCCC(=O)NC(C)c2nnc3n2CCCCC3)n1 (stereo unspecified)	3.21
Cc1cc(NC(=O)c2ccc(F)cc2Br)n(C)n1	-3.12
CCN(CC)c1ncc(CNC2CCc3ncnn3C2)s1 (stereo unspecified)	-1.06
Cc1nc(C)n(CC2CN(CCn3cccn3)CCO2)n1 (stereo unspecified)	-0.665
Cc1ccc(CNc2ccn(CCc3ccncc3)n2)s1	21.8
CC(C)N(Cc1ccccc1)C(=O)NCCNC(=O)c1cccnc1	-1.66
N#CCCCS(=O)(=O)N1CCC(CSc2ccccc2)C1 (stereo unspecified)	1.7
O=C(NC1CCCN(c2ccc(OC(F)F)cc2)C1)c1ccon1 (stereo unspecified)	-7
CC(C)(C)C(=O)N1CCN(CCOc2cccc(C#N)c2)CC1	3.53
COc1c(Br)cccc1CCNC(=O)c1ccon1	-2.88
CCC1(c2ccc(NS(=O)(=O)c3cccs3)cc2)CCC(=O)NC1=O (stereo unspecified)	-8.55
CCOc1ccc(CN2C(=O)CC(C)(C(C)C)C2=O)nc1 (stereo unspecified)	-5.51
CC(C)OC(=O)CNC(=O)Nc1ccc(-c2nc(C(C)C)no2)cc1	-5.81
Cn1ccc(NCc2cc3cc(F)ccc3o2)n1	-12.4
Cn1ccc(CN2CCCN(c3nccs3)CC2)cc1=O	0.0833
Cc1noc2ncc(S(=O)(=O)Nc3cc(CC(C)(C)C)[nH]n3)cc12	5.55
Cc1nn(C)c(C)c1CCC(=O)Nc1cccn(C)c1=O	-1.96
O=C(CN1CCCCC1C1OCCO1)Nc1ccc(F)c(F)c1 (stereo unspecified)	-3.53
CN(CC(=O)NCc1ccccn1)CC1CCCN1c1cccnn1 (stereo unspecified)	-5.47
CC(O)CN1CCN(C(=O)CN(C)c2cnccn2)CC1 (stereo unspecified)	2.53
O=C(NCCc1nnc2n1CCC2)NC1(c2cccc(F)c2)CC1	3.07
CCOC(CC)C(=O)NCCC(=O)N1CCN(c2ncccn2)CC1 (stereo unspecified)	-3.91

SMILES	cytotoxicity at 10 µM [%]
O=C(C1CC2(CCNCC2)CN1)N1CCN(c2cccc(Cl)c2Cl)CC1 (stereo unspecified)	-13.9
CNS(=O)(=O)CCNCC1(O)CCCN(CCC2CCCCC2)C1=O (stereo unspecified)	0.28
COc1ccc(C(C(=O)O)N2CCC(O)(c3cccnc3)CC2)cc1F (stereo unspecified)	50.8
CC(=O)Nc1ccc(-c2ccccc2NC(=O)CN)cc1	2.83
CC(C)CN1CC(c2nc(C3CC3)n[nH]2)CC1=O (stereo unspecified)	-1.64
COCc1ncc(-c2nccn2CCN(C)C)cn1	0.126
CC(C)c1cc(C2CCCN2Cc2nc(-c3ccco3)no2)no1 (stereo unspecified)	-3.45
COc1cccc(OC2CN(C(=O)c3sccc3C)C2)c1	2.3
Cc1ccn(CCNc2ncnc3c2CCN(Cc2ncc[nH]2)CC3)n1	-1.47
Cc1cc(C(=O)N(C)Cc2nc(-c3ccccn3)no2)c(C)o1	2.84
CC(C)Cn1c(=O)n(CCCn2cccn2)c2cc(C(=O)O)cnc21	1.18
Cc1nn(C)c(C)c1CCC(=O)N(C)Cc1ccc2nsnc2c1	-1.62
CN(Cc1ccccc1-n1cccn1)c1nc(N)nc2c1CCNCC2	-12.2
CN(C)C(=O)CN1CCc2onc(-c3ccccc3F)c2C1	2.45
Cc1cccnc1N1CCN(C(=O)CCc2cn3ccccc3n2)CC1	-6.21
Cc1ccnc(OCC(=O)N2CCN(c3ncccn3)CC2)n1	-0.849
CC(C)(C)c1nc(C(C)(C)NC(=O)C2CC(=O)N(CC3CC3)C2)no1 (stereo unspecified)	-5.4
O=C(NCc1nn(-c2ccccc2)c2c1CCC2)NCC1COCCO1 (stereo unspecified)	-3.39
CCn1ccnc1CN1CCCN(C(=O)c2cc[nH]n2)CC1	-8.04
CC(C)NC(=O)CCNC(=O)Nc1ccc(-n2cncn2)c(F)c1	0.485
O=C(CC1=CCCCC1)Nc1ncn(CC(=O)N2CCCCCC2)n1	1.72
Cc1cc2n(n1)CC(CNCc1ccccc1-n1cccn1)CN2 (stereo unspecified)	-11.5
CCc1nnc2n1CCN(C(=O)Cc1nc(-c3ccco3)oc1C)C2	1.19

SMILES	cytotoxicity at 10 µM [%]
O=C(CCCNc1ncccn1)N1CCCC(n2ccnc2)C1 (stereo unspecified)	-15.1
CN1CCCc2cc(CNC(=O)c3cccnc3O)ccc21	-1.68
O=C(CCOc1cccc(F)c1)N1CCCC(n2cccn2)C1 (stereo unspecified)	-14.7
Cn1ccnc1CN1CCN(CC(O)c2ccc(F)cc2)CC1 (stereo unspecified)	-21.8
O=C(NCCNc1ccc(C(F)(F)F)cn1)c1ccc(Br)cc1	-6.28
NS(=O)(=O)c1ccc(CC(=O)N2CCCC(n3cccn3)C2)cc1 (stereo unspecified)	-0.481
Cc1nnc(NC(=O)NCc2cccnc2N(C)C)s1	-10.3
CC(C)c1nccn1C1CCCN(C(=O)c2ccc3c(c2)OCO3)C1 (stereo unspecified)	4.28
COc1cc(CNCC2CN(C3CC3)CCO2)cc(OC)c1 (stereo unspecified)	-24.3
CC(C)n1cnc2c1C(C(=O)NCCO)N(Cc1ccccc1)CC2 (stereo unspecified)	2.43
O=C1N(c2ccsc2)CCC12CCCN(Cc1cccnc1)C2 (stereo unspecified)	-128
c1csc(CN2CCC3(CCOCC3COCC3CC3)CC2)n1 (stereo unspecified)	5.02
Cc1ccc(CN2CC(C(=O)NCC3CC3)C3(CCOCC3)C2)s1 (stereo unspecified)	-3.66
COCCN1CCC(c2nc3ccc(-c4ccccc4)cn3n2)CC1	-8.84
CC(C)(C)c1n[nH]cc1CNC1CCC(OCC(F)(F)F)CC1 (stereo unspecified)	-0.0197
COCC(=O)N1CCC(c2nc3ccc(N4CCCC4)cn3n2)CC1	-15.4
COc1ncnc2c1CCN(C(=O)NCc1cccnc1)CC2	-133
Cc1ccc(N2CC[C@@H]3CN(Cc4cc[nH]n4)C[C@@H]3C2)nn1	3.47
CC(C)n1nc(CN2CCOCC2)c2c1CN(Cc1ccsc1)C2	-132
